Screening data as filed in PubChem.
TNAP inh noacc – human TNAP enzyme inhibitors, primary screen, biochemical, luminescent, no phosphate acceptor, uHTS. AID 1012, 2008. 200,000 tested, 0.26% active. inhibition, % at 20 µM. purified TNAP, CDP-star luminescence, 30 min;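 active = tissue-nonspecific alkaline phosphatase inhibition above about 50% at 20 µM in the single-dose screen, limit read from the data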;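 also: 0% = DMSO negative control and 100% = EDTA positive control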
Target sequence (P05186 whole entry, looked up): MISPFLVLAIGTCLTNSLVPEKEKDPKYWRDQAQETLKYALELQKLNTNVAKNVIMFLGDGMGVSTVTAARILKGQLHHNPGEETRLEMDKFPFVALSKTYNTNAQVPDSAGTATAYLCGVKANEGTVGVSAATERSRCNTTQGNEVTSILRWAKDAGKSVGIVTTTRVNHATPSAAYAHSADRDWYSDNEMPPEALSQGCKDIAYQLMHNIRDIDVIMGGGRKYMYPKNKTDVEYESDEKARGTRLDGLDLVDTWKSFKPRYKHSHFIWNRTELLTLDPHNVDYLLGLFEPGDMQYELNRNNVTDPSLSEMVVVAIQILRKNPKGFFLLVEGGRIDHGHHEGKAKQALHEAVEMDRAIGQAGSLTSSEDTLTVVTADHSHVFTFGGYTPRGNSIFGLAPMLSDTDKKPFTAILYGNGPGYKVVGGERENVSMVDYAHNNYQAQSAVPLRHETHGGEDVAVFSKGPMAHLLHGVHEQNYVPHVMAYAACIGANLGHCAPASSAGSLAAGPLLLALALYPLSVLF
TNAP inh hiacc – human TNAP enzyme inhibitors, primary screen, biochemical, luminescent, high phosphate acceptor level, uHTS | Alkaline phosphatase, tissue-nonspecific isozyme (Homo sapiens), P05186 | purified TNAP, CDP-star luminescence, 1 M DEA | inhibition, % at 20 µM | 200,000 tested, 0.03% active | AID 1135, 2008;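 active = over 50% inhibition of tissue-nonspecific alkaline phosphatase at 20 µM in the single-dose screen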;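 also: plate controls were DMSO wells for no effect and EDTA-quenched wells as full inhibition for full effect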
Furin inh – human furin inhibitors, primary screen, biochemical, fluorescence intensity. purified furin, fluorogenic substrate cleavage. 220,000 tested, 0.061% active. P09958. inhibition, % at 20 µM or 30 µM; in the data active = inhibition above about 25%
Pf gamet viab – late stage P. falciparum gametocyte viability inhibitors, primary screen, ATP luminescence, HTS. P. falciparum stage V gametocytes, 24 h. inhibition, % at 10.9 µM. 150,000 tested, 0.065% active;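 active = inhibition above the mean plus 3 SD of compounds within the control limits, set per campaign, cut at about 38% in these data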;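 also: 0% = DMSO wells and 100% = medium only without gametocytes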
TNAP act hiacc – TNAP activators at high phosphate acceptor level, primary screen, biochemical, luminescence, uHTS | activation factor at 20 µM | purified TNAP, CDP-star luminescence, 1 M DEA, 30 min; hits give high values; 0 = EDTA background, 1 = DMSO-only activity | 200,000 tested, under 10 active | Alkaline phosphatase, tissue-nonspecific isozyme (Homo sapiens), P05186;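 active = activation factor at least 2 at 20 µM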
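Dosing: 20 µM single point. System: human TNAP. Amount: TNAP 1/800 final. Incubation: 30 min, room temperature. Read-out: TNAP activation factor scaled between EDTA and DMSO control wells. Signal: luminescence from CDP-star hydrolysis. Medium: 1 M DEA, pH 9.8, Mg2+, Zn2+. Control set: EDTA negative control, DMSO positive control.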
HMGR II inh – inhibitors of E. faecalis class II HMGR, primary screen, biochemical, Enterococcus faecalis | AID 1066, 2008 | inhibition, % at 10 µM | purified E. faecalis HMGR, NADPH absorbance 340 nm kinetic | 190,000 tested, 0.41% active;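 active = inhibition above a set limit, the median over all tested compounds plus 3 SD, cut at about 9.5% in these data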;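 also: enzyme runs in reverse so mevalonate oxidation gives rising NADPH absorbance; 0% = complete reaction with DMSO and 100% = background rate lacking mevalonate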
* marks the source's active call; other numbers are inactive results. Sampled rows, rich in hits. Any-hit rate of the full collection: about 0.68%.

Screening Cc1ccnc(SCc2cc(=O)c(OC(=O)c3ccc(Cl)c([N+](=O)[O-])c3)co2)n1 returned TNAP inh noacc 0, TNAP inh hiacc -7, Furin inh 25*, Pf gamet viab -11, TNAP act hiacc 1.1 and HMGR II inh -9.
For COc1ccc(C/C(C)=N/NC(=O)c2ccc(Cl)cc2)cc1 the results were TNAP inh noacc -36, TNAP inh hiacc -5, Furin inh -26, Pf gamet viab 10, TNAP act hiacc 1 and HMGR II inh 10*.
`COc1ccc(CC(=O)OCC(=O)Nc2ccc(N3CCOCC3)cc2)cc1` gave Furin inh -18 and Pf gamet viab -12.
Brc1ccc(-c2nnc3n2-c2ccccc2CC3)cc1 was read as TNAP inh noacc -13, TNAP inh hiacc -6, Furin inh -19, TNAP act hiacc 1.1 and HMGR II inh -6.
Cc1ccc(S(=O)(=O)N2CCC(=O)N(C(CO)Cc3ccccc3)CC2)cc1 (centres undefined) was read as TNAP inh noacc -9, TNAP inh hiacc -6, Furin inh -20, TNAP act hiacc 1.1 and HMGR II inh 12*.
CN(CCO)c1cc(NCCCN2CCC(Cc3ccccc3)CC2)c2nonc2c1[N+](=O)[O-] was read as TNAP inh noacc 2, TNAP inh hiacc 9, Furin inh -12, Pf gamet viab 21, TNAP act hiacc 0.9 and HMGR II inh 14*.
Screening O=C(NCc1ccccc1)NCc1cccs1 returned TNAP inh noacc -12, TNAP inh hiacc -5, Furin inh -11, Pf gamet viab 13, TNAP act hiacc 1 and HMGR II inh -6.
For NS(=O)(=O)c1cnccc1Nc1ccc(Cl)cc1 the results were TNAP inh noacc 87*, TNAP inh hiacc 90*, Furin inh -24, Pf gamet viab 4, TNAP act hiacc 0.1 and HMGR II inh 0.
Screening C=CCC1Cc2c(cccc2[N+](=O)[O-])C(CC=C)N1 (centres undefined) returned TNAP inh noacc -11, TNAP inh hiacc -13, Furin inh -21, Pf gamet viab 24, TNAP act hiacc 1.1 and HMGR II inh -1.
For CCOc1ccc(S(=O)(=O)N2CCCC2)cc1 the results were TNAP inh noacc -8, TNAP inh hiacc -4, Furin inh -9, Pf gamet viab 40*, TNAP act hiacc 1 and HMGR II inh -5.
COc1cccc2sc(/N=C/N(C)C)nc12 was read as Furin inh 9 and Pf gamet viab -19.
For Clc1ccc(NNc2ccnc3cc(Cl)ccc23)cc1 the results were TNAP inh noacc 20, TNAP inh hiacc 3, Furin inh -9, TNAP act hiacc 1 and HMGR II inh 15*.
COc1cc(/C=C(/Sc2nnc(-c3ccc(F)cc3)o2)C(=O)O)ccc1OC(F)F was read as TNAP inh noacc -4, TNAP inh hiacc 1, Furin inh -26, Pf gamet viab 0, TNAP act hiacc 1 and HMGR II inh 10*.
O=C(NCc1ccccc1)C1COc2ccccc2O1 (centres undefined) was read as TNAP inh noacc -10, TNAP inh hiacc -2, Furin inh 30*, TNAP act hiacc 1 and HMGR II inh -5.
For CC1(C)CC(=O)C(C2C3=C(CC(C)(C)CC3=O)OC3=C2C(=O)CC(C)(C)C3)=C(O)C1 the results were Furin inh -31 and Pf gamet viab 16.
CNC(=S)NNC(=O)c1ccccc1F was read as TNAP inh noacc -111, TNAP inh hiacc -7, Furin inh -28, Pf gamet viab 7, TNAP act hiacc 1.1 and HMGR II inh -1.
CC(C)Sc1nsc2nc(=O)c(/C=C3\C=Nc4ccccc43)c(N)n12 was read as TNAP inh noacc 62*, TNAP inh hiacc 31, Furin inh -18, Pf gamet viab -5, TNAP act hiacc 0.7 and HMGR II inh -2.
For CC(=O)NC1C(=O)N=C(SCC(=O)Nc2sc3c(c2C#N)CCCCCC3)NC1=O (centres undefined) the results were TNAP inh noacc -10, TNAP inh hiacc -1, Furin inh -22, Pf gamet viab 12, TNAP act hiacc 1 and HMGR II inh 9.8*.
`COc1cc(/C=N/NC(=O)COc2c(C)cc([N+](=O)[O-])cc2C)ccc1OC(=O)c1ccccc1Br` gave TNAP inh noacc 5, TNAP inh hiacc -4, Furin inh -8, TNAP act hiacc 1 and HMGR II inh 0.
`COc1ccccc1NC(=O)c1c(N=Cc2ccccc2O)cnn1C` gave TNAP inh noacc -4, TNAP inh hiacc -2, Furin inh -22, TNAP act hiacc 1 and HMGR II inh 7.
Screening O=C1C2CC=CCC2C(=O)N1c1nc2n(n1)C(c1ccccc1)CC(c1ccccc1)N2 (centres undefined) returned TNAP inh noacc -10, TNAP inh hiacc -6, Furin inh -18, Pf gamet viab 5, TNAP act hiacc 1.1 and HMGR II inh -2.
COc1cc(NC(=O)COC(=O)CC(C)(C)C)c(C)cc1[N+](=O)[O-] was read as TNAP inh noacc -7, TNAP inh hiacc -4, Furin inh -25, Pf gamet viab -6, TNAP act hiacc 1 and HMGR II inh -1.
For Cc1ccc(-c2nc(CN(C)Cc3cccc4cnccc34)c(C)o2)s1 the results were TNAP inh noacc 0, TNAP inh hiacc -3, Furin inh -28, TNAP act hiacc 1 and HMGR II inh -3.
COc1cc(C2NC(=O)NC(c3ccccc3)=C2C(C)=O)cc(Cl)c1OCC(=O)O (centres undefined) was read as TNAP inh noacc -11, TNAP inh hiacc -4, Furin inh -20, Pf gamet viab 6, TNAP act hiacc 1 and HMGR II inh 14*.
`O=C1C2CC=CCC2C(=O)N1c1n[nH]c(-c2ccccc2)n1` (centres undefined) gave TNAP inh noacc 97*, TNAP inh hiacc 2, Furin inh -11, TNAP act hiacc 1 and HMGR II inh -8.
For O=C1C2CC=CCC2C(=O)N1c1ccc(NCCc2ccccc2)c([N+](=O)[O-])c1 (centres undefined) the results were TNAP inh noacc 0, TNAP inh hiacc 12, Furin inh -11, Pf gamet viab -2, TNAP act hiacc 0.9 and HMGR II inh 2.
Screening COC(=O)NNC(=O)CCCOc1ccc(Cl)cc1Cl returned TNAP inh noacc -8, TNAP inh hiacc 3, Furin inh -22, Pf gamet viab 10, TNAP act hiacc 1 and HMGR II inh -1.
For Cc1ccc(NC(=O)c2cc(-c3ccccc3)n[nH]2)cc1 the results were Pf gamet viab -13.
Screening O=[N+]([O-])c1ccc(-c2csc3[n+]2CCS3)cc1 returned TNAP inh noacc -7, TNAP inh hiacc 6, Furin inh -6, TNAP act hiacc 0.9 and HMGR II inh 4.
